The values that follow come from paper PMC3863768 (Journal of medicinal chemistry, 2012).

Residue numbers refer to the chain shown, from its start. Bounds are passed on as bounds.

In assay [1] the target is T1, PfNMT (Plasmodium falciparum, UniProt Q9U419).
T1 sequence (Q9U419 1-410): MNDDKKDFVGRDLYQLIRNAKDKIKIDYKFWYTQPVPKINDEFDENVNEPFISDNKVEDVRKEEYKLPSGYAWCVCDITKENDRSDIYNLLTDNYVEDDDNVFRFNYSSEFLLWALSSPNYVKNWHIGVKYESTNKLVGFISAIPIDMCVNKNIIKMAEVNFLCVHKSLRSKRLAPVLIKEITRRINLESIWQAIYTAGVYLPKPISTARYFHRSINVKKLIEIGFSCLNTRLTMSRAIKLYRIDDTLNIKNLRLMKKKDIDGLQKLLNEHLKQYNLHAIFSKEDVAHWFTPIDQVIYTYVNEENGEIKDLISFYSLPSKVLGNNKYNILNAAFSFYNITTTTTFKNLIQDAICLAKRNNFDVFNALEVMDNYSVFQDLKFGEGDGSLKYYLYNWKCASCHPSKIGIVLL
Description: NMT enzyme inhibition assay. In kind it is biochemical, P. falciparum. The note with it: for lower inhibition vs. 4: shorter or longer spacers than the methylene ester; for lower inhibition vs. 4 / activity drop vs. 4: compared with compound 4. The procedure, abridged: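 Stopped with streptavidin PVT beads in pH 4 stop solution; scintillation counted. No-inhibitor wells set 100%, no-enzyme wells 0%. Test compound 500 μM to 2 nM, in duplicate. IC50 by nonlinear regression, averaged from two independent curves.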

Assay [2] deals with T2, HsNMT1 (Homo sapiens, UniProt P30419).
T2 sequence (P30419 109-496 limits assumed): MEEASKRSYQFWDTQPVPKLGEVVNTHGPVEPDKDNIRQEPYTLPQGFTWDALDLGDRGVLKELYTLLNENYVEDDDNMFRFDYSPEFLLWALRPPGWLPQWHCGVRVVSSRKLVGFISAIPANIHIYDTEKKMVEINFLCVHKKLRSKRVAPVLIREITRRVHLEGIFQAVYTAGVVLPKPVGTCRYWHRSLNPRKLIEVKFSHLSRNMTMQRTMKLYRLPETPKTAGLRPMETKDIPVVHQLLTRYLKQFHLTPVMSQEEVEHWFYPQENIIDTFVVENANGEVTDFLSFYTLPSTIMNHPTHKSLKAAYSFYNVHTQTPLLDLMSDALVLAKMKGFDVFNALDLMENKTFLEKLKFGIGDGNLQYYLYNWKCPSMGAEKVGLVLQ
Description: NMT enzyme inhibition assay. In kind it is biochemical.

Assay [3] has as its system P. falciparum, 3D7 line. Nature of the assay: P. falciparum inhibition assay. The settings on record: synchronized P. falciparum trophozoites (3D7 line). In kind it is cell-based. The procedure, abridged: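 Synchronous late-trophozoite cultures (1% parasitemia, 2% hematocrit) with test compound in 0.5% DMSO, 48 h at 37 °C. Aliquots stained with hydroethidine (1:200 dilution of 10 mg/mL stock in PBS), 20 min at 37 °C; 50,000 cells counted by flow cytometry. Untreated parasites and uninfected RBCs are the controls; % inhibition computed.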

Assay [4] has as its target T3, HsNMT1 Y296A (Homo sapiens, UniProt P30419, Y296A).
T3 sequence (P30419 109-496 Y296A limits assumed): T2 sequence (P30419 109-496 limits assumed) with Y188A
Nature of the assay: NMT enzyme inhibition assay. Type of assay: biochemical. The note with it: HsNMT1 Y296A vs wild type.

In the case of `CCOC(=O)c1oc2cccc(OCCCNCc3cccnc3)c2c1C` [Compound 1, reference compound], in assay [1], the “PfNMT inhibition (in words)” value was “moderate inhibition”. Also, the “selectivity over human NMT1 (in words)” value in assay [2] is on record as “promising selectivity”.

With `CCOC(=O)c1oc2cccc(OC3CCNCC3)c2c1C` [Compound 2, Ethyl 3-methyl-4-(piperidin-4-yloxy) benzofuran-2-carboxylate], the “activity improvement over 1” value in assay [1] (PfNMT inhibition, compared with compound 1) is recorded as 3 fold. Besides, the “selectivity over human NMT1 (in words)” value in assay [2] is reported as “good human selectivity”.

Take `Cc1c(C(=O)Oc2ccccc2)oc2cccc(OC3CCNCC3)c12` [Compound 3, Phenyl 3-methyl-4-(piperidin-4-yloxy)-1-benzofuran-2-carboxylate]: the “lower inhibition vs. 4” value in assay [1] was 10- to 100 fold.

As to `Cc1c(C(=O)OCc2ccccc2)oc2cccc(OC3CCNCC3)c12` [Compound 4], the “anti-plasmodial effect in vitro (in words)” value in assay [3] is listed as “highest anti-parasitic activity”.

On to `Cc1c(C(=O)OCCc2ccccc2)oc2cccc(OC3CCNCC3)c12` [Compound 7], for which the “lower inhibition vs. 4” value in assay [1] is given as 10- to 100 fold.

Consider `Cc1c(C(=O)OCCCc2ccccc2)oc2cccc(OC3CCNCC3)c12` [Compound 8], for which the “lower inhibition vs. 4” value in assay [1] is on record as 10- to 100 fold.

By IC50 is commonly meant the concentration that inhibits the measured activity by half. The compound `Cc1c(C(=O)NC(C)C)oc2cccc(OC3CCNCC3)c12` [Compound 9, N-isopropyl-3-methyl-4-(piperidin-4-yloxy)benzofuran-2-carboxamide] gave an IC50 in assay [1] above 200 µM.

In assay [1], `Cc1c(C(=O)NC2CCCCC2)oc2cccc(OC3CCNCC3)c12` [Compound 10] showed an IC50 above 100 µM.

Turning to `Cc1c(CCc2ccccc2)oc2cccc(OC3CCNCC3)c12` [Compound 18, 4-{[3-Methyl-2-(2-phenylethyl)-1-benzofuran-4-yl]oxy}piperidine], in assay [1], the “PfNMT inhibition (in words)” value is recorded as “does not confer inhibitory activity”.

Regarding `Cc1c(COCc2ccccc2)oc2cccc(OC3CCNCC3)c12` [Compound 21, 4-({2-[(Benzyloxy)methyl]-3-methyl-1-benzofuran-4-yl}oxy)-piperidine], in assay [1] (PfNMT inhibition), the “activity drop vs. 4” value came out at 40 fold.

Take `Cc1c(C(=O)CCc2ccccc2)oc2cccc(OC3CCNCC3)c12` [Compound 22]: the “activity drop vs. 4” value in assay [1] (PfNMT inhibition) came out at 40 fold.

As for `Cc1c(C(=O)/C=C/c2ccccc2)oc2cccc(OC3CCNCC3)c12` [Compound 23, (2E)-1-[3-Methyl-4-(piperidin-4-yloxy)-1-benzofuran-2-yl]-3-phenylprop-2-en-1-one], the “improvement in affinity vs. 22” value in assay [1] (PfNMT inhibition, compared with compound 22) amounted to 3 fold.

In the case of `O=S(=O)(Cc1ccccc1)c1cc2c(OC3CCNCC3)cccc2o1` [Compound 24, 4-{[2-(Phenylmethane)sulfonyl-1-benzofuran-4-yl]oxy}piperidine], in assay [1], the “PfNMT inhibition (in words)” value is reported as “dramatic loss of activity”.

Consider `Cc1c(-c2nc(Cc3ccccc3)no2)oc2cccc(OC3CCNCC3)c12` [Compound 25], for which the “PfNMT inhibition (in words)” value in assay [1] is on record as “promising potency”.

Take `COc1cccc(COC(=O)c2oc3cccc(OC4CCNCC4)c3c2C)c1` [Compound 26]: the “increase in affinity on mutation of the human NMT” value in assay [4] was “four- to five-fold”. In addition, the “PfNMT inhibition (in words)” value in assay [1] is on record as “comparable potency to the parent compound 4”. Further, the “HsNMT1 inhibition (in words)” value in assay [2] is “weak inhibition”.
